Columns and labels:
[1] = cited from earlier work
[2] = tested on: HCT116 cells; experiment: Cell viability assay; type: cell-based, human; conditions: for IC50: Homo sapiens, HCT-116, read-out: antiproliferative activity
Procedure, shortened: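 HCT116 cells (ATCC) were grown in DMEM with 10% FBS at 37 °C, 5% CO2. They were seeded at 1 × 10^4 cells/well and treated 24 h later with a range of test-compound concentrations or 1% EtOH solvent control. After 48 h, viability was read by MTT per the kit instructions.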

[3] = tested on: met proto-oncogene receptor (MET); experiment: Immunoblot analysis for RTK; type: cell-based, human; conditions: HCT116, 24 h
Procedure, shortened: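 HCT116 cells were seeded at 4 × 10^5 cells/well in 6-well plates and dosed the next day with graded test-compound concentrations or 1% EtOH. After 24 h, whole-cell lysates were made in PhosphoSafe buffer, protein was quantified by BCA, and equal protein was run on 4–12% SDS-PAGE. Blots on PVDF were probed with anti-Met plus secondary antibody, with chemiluminescent detection.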

[4] = Aqueous stability, pH 4.88; type: physicochemical; conditions: Figure 3 conditions generally, especially acidic (pH 4.88)
[5] = tested on: HCT116 xenograft; experiment: In vivo efficacy, HCT116 xenograft mouse model
[6] = tested on: VEGFR2; experiment: Immunoblot of xenograft tumors for RTK; type: in vivo, mouse; conditions: higher dose (0.25 mg/kg), end of efficacy study
[7] = tested on: colorectal tumor xenograft; conditions: cited from earlier work

CC[C@H](C)[C@H]1C(=O)N2CCC[C@H]2C(=O)O[C@H](C(C)(C)C)C[C@@H](C)C[C@H](O)[C@@H](C)C2=N[C@@H](CCC(=O)N[C@@H](Cc3ccc(OC)cc3)C(=O)N(C)[C@@H](C)C(=O)N1C)CS2 [Compound 34-epi-1a, apratoxin S6]
potency relative to 1a ([1]; ref 2a): same potency

CC[C@H](C)[C@H]1C(=O)N2CCC[C@H]2C(=O)O[C@H](C(C)(C)C)C[C@@H](C)C[C@H](O)[C@H](C)C2=N[C@H](CCC(=O)N[C@@H](Cc3ccc(OC)cc3)C(=O)N(C)[C@@H](C)C(=O)N1C)CS2 [Compound 1d, Apratoxin S9]
fold potency over the other apratoxins ([2]; all three assays (cell growth, MET levels, VEGF-A secretion)): 2–3 fold | potency in reducing MET levels [3]: picomolar (subnanomolar) potency | relative in vitro stability [4]: slightly enhanced compared with that of 1a

CC[C@H](C)[C@H]1C(=O)N2CCC[C@H]2C(=O)O[C@H](C(C)(C)C)C[C@@H](C)C[C@H](O)C(C)(C)C2=N[C@@H](CCC(=O)N[C@@H](Cc3ccc(OC)cc3)C(=O)N(C)[C@@H](C)C(=O)N1C)CS2 [Compound 1c, Apratoxin S8]
IC50 [2]: 1 to 2 nM | tumor growth inhibition ([5]; 0.1 mg/kg (~2 μg/mouse) daily ip for 16 days): about 50% | effect on tumor growth ([5]; 0.25 mg/kg (~5 μg/mouse) daily ip for 16 days): strongly retarded the tumor growth | signs of toxicity (weight loss, abnormal behavior) ([5]; 0.1 and 0.25 mg/kg daily ip for 16 days): did not observe signs of toxicity | VEGFR2 expression levels in tumors [6]: detectable reduction in VEGFR2 expression levels

CC[C@H](C)[C@H]1C(=O)N2CCC[C@H]2C(=O)O[C@H](C(C)(C)C)C[C@@H](C)C[C@H](O)[C@H](C)C2=N[C@@H](CCC(=O)N[C@@H](Cc3ccc(OC)cc3)C(=O)N(C)[C@@H](C)C(=O)N1C)CS2 [Compound 1a, apratoxin S4]
relative in vitro stability [4]: somewhat less stable than 1c | potency and efficacy versus apratoxin A ([7]; colorectal tumor xenograft model ref 2a): greater potency and efficacy | tolerability in vivo ([7]; ref 2a): much better tolerated

CC[C@H](C)[C@H]1C(=O)N2CCC[C@H]2C(=O)O[C@H](C(C)(C)C)C[C@@H](C)C[C@H](O)CC2=N[C@@H](CCC(=O)N[C@@H](Cc3ccc(OC)cc3)C(=O)N(C)[C@@H](C)C(=O)N1C)CS2 [Compound 1b, Apratoxin S7]
IC50 [2]: 1 to 2 nM | relative in vitro stability [4]: somewhat less stable than 1c

CC[C@H](C)[C@H]1C(=O)N2CCC[C@H]2C(=O)O[C@H](C(C)(C)C)C[C@@H](C)C/C=C/C2=N[C@@H](CCC(=O)N[C@@H](Cc3ccc(OC)cc3)C(=O)N(C)[C@@H](C)C(=O)N1C)CS2 [apratoxin E]
activity relative to other apratoxins ([1]; ref 1c): much reduced activity

Reference: PMC3993931 (Journal of Medicinal Chemistry, 2014)
